≈ marks a conversion by molar mass, not a printed value. Calls of active or inactive are those of the source. No cut-off for these calls is given here.
Experiments:
[1] = Resistance index, ratio of IC50 for chloroquine-resistant Plasmodium falciparum RKL9 infected in human RBC to IC50 for chloroquine-sensitive Plasmodium falciparum 3D7 infected in human red blood cells; assay type: functional
How it was run: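 Ratio of IC50 vs RKL9 to IC50 vs 3D7. Both from 24 h, 37 °C culture in RBCs (2-3% parasitemia, 8% hematocrit, RPMI 1640 plus human AB+ serum, 90% N2/5% CO2/5% O2), Giemsa smear schizont counts, non-linear regression.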

[2] = Selectivity index, ratio of IC50 for cytotoxicity against African green monkey vero cells to IC50 for antimalarial activity against chloroquine-resistant Plasmodium falciparum RKL9 infected in human red blood cells; assay type: toxicity, cell-based; conditions: read-out: Ratio IC50
How it was run: (§1)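 SI = CC50/IC50. CC50 from Vero cells exposed 72 h to compound dilutions, MTT read-out (modified Mosmann method). Antimalarial IC50 from 24 h, 37 °C P. falciparum (3D7 or RKL9) RBC culture, Giemsa schizont counts, non-linear regression.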

[3] = Selectivity index, ratio of IC50 for cytotoxicity against African green monkey vero cells to IC50 for antimalarial activity against chloroquine-sensitive Plasmodium falciparum 3D7 infected in human red blood cells; assay type: toxicity, cell-based; conditions: read-out: Ratio IC50; how it was run: as §1
Plasmodium falciparum [4] = assay: Antimalarial activity against chloroquine-sensitive Plasmodium falciparum 3D7 infected in human red blood cells assessed as inhibition of schizont stage parasite growth measured after 24 hrs by giemsa staining based assay; assay type: functional, cell-based; conditions: 3D7, 24 h
How it was run: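 Parasitized RBCs (2-3% parasitemia, 8% hematocrit) in RPMI 1640 with human AB+ serum were exposed to serial dilutions of test samples from 1 mg/ml stock. Incubation was 24 h at 37 °C under 90% N2/5% CO2/5% O2. Giemsa-stained smears were scored for schizonts (≥3 merozoites). IC50 was taken from dose-response curves by non-linear regression.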

Plasmodium falciparum [5] = assay: Antimalarial activity against chloroquine-resistant Plasmodium falciparum RKL9 infected in human red blood cells assessed as inhibition of schizont stage parasite growth measured after 24 hrs by giemsa staining based assay; assay type: functional, cell-based; conditions: RKL9, 24 h
How it was run: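 P. falciparum RKL9 parasitized RBCs at 2-3% parasitemia, 8% hematocrit in RPMI 1640 with human AB+ serum. Exposed to serial dilutions of test samples, 24 h at 37 °C under 90% N2/5% CO2/5% O2. Giemsa-stained smears; schizonts (≥3 merozoites) counted; IC50 by non-linear regression of dose-response curves.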

Plasmodium berghei [6] = assay: Antimalarial activity against Plasmodium berghei NK65 infected in Swiss albino mouse assessed as mean survival days at 50 mg/kg, po administered 4 hrs post infection for 4 days measured up to 30 days (Rvb= 7.2 days); assay type: functional
Plasmodium berghei [7] = assay: Antimalarial activity against Plasmodium berghei NK65 infected in Swiss albino mouse assessed as reduction in parasitemia at 50 mg/kg, po administered 4 hrs post infection for 4 days measured on day 4 post infection by giemsa staining based microscopic method; assay type: functional; set-up: scale not given: the % may be the effect or the level left
How it was run: (§2)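 Peters 4-day suppressive test: female Swiss albino mice (20-25 g), groups of five, infected ip with about 10-15% P. berghei NK65-parasitized erythrocytes from a donor mouse. Oral dosing began 4 h later and was given on days 0-3. Vehicle-only group served as negative control. On day 4, tail-vein smears were methanol-fixed, Giemsa-stained and read at 1000×. % suppression was calculated against the negative control.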

Heme [8] = assay: Binding affinity to monomeric heme assessed as 1:1 stoichiometry for heme-compound complex up to 100 uM at pH 5.6 by Job's plot analysis
How it was run: (§3)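 Monomeric hemin was prepared in 40% DMSO with 0.02 M HEPES (pH 7.4) or 0.02 M MES (pH 5.6). Absorbance was monitored at 402 nm. Complex stoichiometry was determined by a molar-fraction Job's plot.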

Heme [9] = assay: Binding affinity to monomeric heme (unknown origin) assessed as association constant at pH 5.6 by UV-titration method
How it was run: (§4)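 Hemin stock was 1.2 mM in DMSO. It was diluted into aqueous DMSO (40%) buffered with HEPES pH 7.4 (0.02 M), or with MES for the pH 5.6 run. The titrant (2 mM stock in DMSO) was added stepwise at 0-100 µM final, and the Soret band was read at 402 nm. Association constant (log K) was derived by titration.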

Rattus norvegicus = assay: Acute toxicity in Wistar rat assessed as inflammatory cells infiltration in periportal area of liver at <300 mg/kg, po measured after 14 days; assay type: organism-based; conditions: in vivo, 336 h
Plasmodium berghei [10] = assay: Antimalarial activity against Plasmodium berghei NK65 infected in Swiss albino mouse assessed as reduction in parasitemia at 25 mg/kg, po administered 4 hrs post infection for 4 days measured on day 4 post infection by giemsa staining based microscopic method; assay type: functional; set-up: scale not given: the % may be the effect or the level left; how it was run: as §2
Heme [11] = assay: Binding affinity to monomeric heme assessed as 1:1 stoichiometry for heme-compound complex up to 100 uM at pH 7.4 by Job's plot analysis; how it was run: as §3
Plasmodium berghei [12] = assay: Antimalarial activity against Plasmodium berghei NK65 infected in Swiss albino mouse assessed as mean survival days at 25 mg/kg, po administered 4 hrs post infection for 4 days measured up to 30 days (reference value: 7.2 days); assay type: functional
Heme [13] = assay: Binding affinity to monomeric heme (unknown origin) assessed as association constant at pH 7.4 by UV-titration method; how it was run: as §4
mu-oxodimeric heme [14] = assay: Binding affinity to mu-oxodimeric heme (unknown origin) assessed as 1:1 stoichiometry for mu-oxodimeric heme-compound complex up to 100 uM at pH 5.8 by Job's plot analysis
How it was run: (§5)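 Hemin stock was 10 mM in 0.1 M NaOH, sonicated 30 min, then diluted in 20 mM phosphate buffer pH 5.8 to give µ-oxodimeric heme. Compound from 2 mM DMSO stock was titrated in (0-100 µM) and absorbance followed at 362 nm. Log K was obtained by titration, and stoichiometry by molar-fraction Job's plot.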

mu-oxodimeric heme [15] = assay: Binding affinity to mu-oxodimeric heme (unknown origin) assessed as association constant at pH 5.8 by UV-titration method; how it was run: as §5
Plasmodium berghei [16] = assay: Antimalarial activity against Plasmodium berghei NK65 infected in Swiss albino mouse assessed as reduction in parasitemia at 5 mg/kg, po administered 4 hrs post infection for 4 days measured on day 4 post infection by giemsa staining based microscopic method; assay type: functional; set-up: scale not given: the % may be the effect or the level left; how it was run: as §2
Plasmodium berghei [17] = assay: Antimalarial activity against Plasmodium berghei NK65 infected in Swiss albino mouse assessed as mean survival days at 5 mg/kg, po administered 4 hrs post infection for 4 days measured up to 30 days (reference value: 7.2 days); assay type: functional

Row | SMILES | Ratio IC50 [1] | selectivity ratio [2] | selectivity ratio [3] | IC50 (Plasmodium falciparum [4]) | IC50 (Plasmodium falciparum [5]) | further results
1 | NS(=O)(=O)c1ccc(N2N=C(c3ccc(OCC4=NCCO4)cc3)CC2c2ccc(Cl)cc2)cc1 (configuration not stated) | 3.87 | 5.7 | 22.2 | 0.471 µg/mL (≈ 0.922 µM) | 1.82 µg/mL (≈ 3.57 µM) | 
2 | O=C(/C=C/c1cccc(O)c1)c1ccc(OCC2=NCCO2)cc1 | 3.05 | 7.7 | 23.6 | 0.515 µg/mL (≈ 1.59 µM) | 1.57 µg/mL (≈ 4.86 µM) | 
3 | O=C(/C=C/c1ccc(O)cc1)c1ccc(OCC2=NCCO2)cc1 |  |  |  | 2.44 µg/mL (≈ 7.54 µM) |  | 
4 | COc1ccc(C2CC(c3ccc(OCC4=NCCO4)cc3)=NN2c2ccccc2)cc1 (configuration not stated) | 2.88 | 10.5 | 30.4 | 0.545 µg/mL (≈ 1.27 µM) | 1.57 µg/mL (≈ 3.67 µM) | 
5 | Fc1ccc(C2CC(c3ccc(OCC4=NCCO4)cc3)=NN2c2ccccc2)cc1 (configuration not stated) |  |  |  | 0.645 µg/mL (≈ 1.55 µM) |  | 
6 | CC(=O)N1N=C(c2ccc(OCC3=NCCO3)cc2)CC1c1ccc(Cl)cc1 (configuration not stated) | 3.06 | 9.6 | 29.5 | 0.513 µg/mL (≈ 1.29 µM) | 1.57 µg/mL (≈ 3.95 µM) | 
7 | c1ccc(N2N=C(c3ccc(OCC4=NCCO4)cc3)CC2c2c[nH]c3ccccc23)cc1 (configuration not stated) | 9.22 | 2.3 | 21.3 | 0.459 µg/mL (≈ 1.05 µM) | 4.23 µg/mL (≈ 9.7 µM) | 
8 | O=C(/C=C/c1c[nH]c2ccccc12)c1ccc(OCC2=NCCO2)cc1 |  |  |  | 0.936 µg/mL (≈ 2.7 µM) |  | 
9 | Clc1ccc(C2CC(c3ccc(OCC4=NCCO4)cc3)=NN2c2ccccc2)cc1 (configuration not stated) | 3.29 | 7.1 | 23.3 | 0.477 µg/mL (≈ 1.1 µM) | 1.57 µg/mL (≈ 3.64 µM) | 
10 | NS(=O)(=O)c1ccc(N2N=C(c3ccc(OCC4=NCCO4)cc3)CC2c2ccc([N+](=O)[O-])cc2)cc1 (configuration not stated) |  |  |  | 0.627 µg/mL (≈ 1.2 µM) |  | 
11 | COc1ccc(C2CC(c3ccc(OCC4=NCCO4)cc3)=NN2)cc1 (configuration not stated) |  |  |  | 1.03 µg/mL (≈ 2.94 µM) |  | 
12 | O=C(/C=C/c1ccc([N+](=O)[O-])cc1)c1ccc(OCC2=NCCO2)cc1 |  |  |  | 0.723 µg/mL (≈ 2.05 µM) |  | 
13 | O=C(/C=C/c1ccc(Cl)cc1)c1ccc(OCC2=NCCO2)cc1 | 3.27 | 7.8 | 25.5 | 0.557 µg/mL (≈ 1.63 µM) | 1.82 µg/mL (≈ 5.33 µM) | 
14 | O=C(/C=C/c1cccc(Cl)c1)c1ccc(OCC2=NCCO2)cc1 |  |  |  | 0.577 µg/mL (≈ 1.69 µM) |  | 
15 | O=C(/C=C/c1ccc2c(c1)OCCO2)c1ccc(OCC2=NCCO2)cc1 |  |  |  | 4.23 µg/mL (≈ 11.6 µM) |  | 
16 | Cc1ccc(C2CC(c3ccc(OCC4=NCCO4)cc3)=NN2c2ccccc2)cc1 (configuration not stated) |  |  |  | 1.01 µg/mL (≈ 2.45 µM) |  | 

Row | SMILES | Ratio IC50 [1] | selectivity ratio [2] | selectivity ratio [3] | IC50 (Plasmodium falciparum [4]) | IC50 (Plasmodium falciparum [5]) | further results
17 | NS(=O)(=O)c1ccc(N2N=C(c3ccc(OCC4=NCCO4)cc3)CC2c2cccc(Cl)c2)cc1 (configuration not stated) | 3.9 | 8.7 | 34.2 | 0.552 µg/mL (≈ 1.08 µM) | 2.15 µg/mL (≈ 4.22 µM) | 
18 | O=C(/C=C/c1ccc(F)cc1)c1ccc(OCC2=NCCO2)cc1 |  |  |  | 0.813 µg/mL (≈ 2.5 µM) |  | 
19 | CC(=O)c1ccc(OCC2=NCCO2)cc1 |  |  |  | 0.737 µg/mL (≈ 3.36 µM) |  | 
20 | COc1ccc(/C=C/C(=O)c2ccc(OCC3=NCCO3)cc2)cc1 |  |  |  | 1.57 µg/mL (≈ 4.66 µM) |  | 
21 | NS(=O)(=O)c1ccc(N2N=C(c3ccc(OCC4=NCCO4)cc3)CC2c2cccc([N+](=O)[O-])c2)cc1 (configuration not stated) |  |  |  | 1.02 µg/mL (≈ 1.96 µM) |  | 
22 | COc1ccc(C2CC(c3ccc(OCC4=NCCO4)cc3)=NN2c2ccc(S(N)(=O)=O)cc2)cc1 (configuration not stated) | 2.29 | 5.5 | 12.5 | 0.322 µg/mL (≈ 0.636 µM) | 0.737 µg/mL (≈ 1.45 µM) | MSD (Plasmodium berghei [6]): 15.6 days; Activity (Plasmodium berghei [7]): 79.33%; Activity (Heme [8]): Active; log K (Heme [9]): 4.98; Activity (Rattus norvegicus): Non-Toxic; Activity (Plasmodium berghei [10]): 63.89%; Activity (Heme [11]): Active; MSD (Plasmodium berghei [12]): 11.4 days; log K (Heme [13]): 5.87; Activity (mu-oxodimeric heme [14]): Active; log K (mu-oxodimeric heme [15]): 4.34
23 | NS(=O)(=O)c1ccc(N2N=C(c3ccc(OCC4=NCCO4)cc3)CC2c2ccc3c(c2)OCCO3)cc1 (configuration not stated) |  |  |  | 2.15 µg/mL (≈ 4.03 µM) |  | 
24 | O=C(/C=C/c1ccccc1)c1ccc(OCC2=NCCO2)cc1 |  |  |  | 1.77 µg/mL (≈ 5.77 µM) |  | 
25 | CCN(CC)CCCC(C)Nc1ccnc2cc(Cl)ccc12 (configuration not stated) [CHLOROQUINE] |  |  |  |  |  | Activity (Plasmodium berghei [16]): 97.1%; MSD (Plasmodium berghei [17]): 30 days
26 | NS(=O)(=O)c1ccc(N2N=C(c3ccc(OCC4=NCCO4)cc3)CC2c2ccc(F)cc2)cc1 (configuration not stated) | 4.23 | 4.6 | 19.8 | 0.419 µg/mL (≈ 0.847 µM) | 1.77 µg/mL (≈ 3.59 µM) | 
27 | COc1cccc(/C=C/C(=O)c2ccc(OCC3=NCCO3)cc2)c1 |  |  |  | 1.82 µg/mL (≈ 5.4 µM) |  | 
28 | Cc1ccc(/C=C/C(=O)c2ccc(OCC3=NCCO3)cc2)cc1 |  |  |  | 2.68 µg/mL (≈ 8.34 µM) |  | 
29 | COc1cccc(C2CC(c3ccc(OCC4=NCCO4)cc3)=NN2c2ccc(S(N)(=O)=O)cc2)c1 (configuration not stated) | 2.27 | 8.1 | 18.4 | 0.413 µg/mL (≈ 0.815 µM) | 0.936 µg/mL (≈ 1.85 µM) | 
30 | c1ccc2c(C3CC(c4ccc(OCC5=NCCO5)cc4)=NN3)c[nH]c2c1 (configuration not stated) |  |  |  | 0.657 µg/mL (≈ 1.82 µM) |  | 
31 | O=C(/C=C/c1cccc([N+](=O)[O-])c1)c1ccc(OCC2=NCCO2)cc1 |  |  |  | 1.57 µg/mL (≈ 4.46 µM) |  | 

Source: ChEMBL document CHEMBL3872211, “4, 5-Dihydrooxazole-pyrazoline hybrids: Synthesis and their evaluation as potential antimalarial agents” (Eur J Med Chem, 2016)
